From ChEMBL document CHEMBL3627671, “Novel derivatives of nitro-substituted salicylic acids: Synthesis, antimicrobial activity and cytotoxicity” (Bioorg Med Chem, 2015)

Key:
Escherichia coli [1] = assay: Antibacterial activity against Escherichia coli CCM4517 after 24 hrs by microdilution broth method; assay type: functional; settings: CCM4517, 24 h
Outline: (§1)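 Mueller-Hinton broth microdilution (modified M07-A07), pH 7.4 (±0.2). Compounds dissolved in DMSO, tested at final 500 to 0.49 µmol/L. Inoculum in sterile water matched to 0.5 McFarland. Incubated in the dark, humid atmosphere, 35 °C, read at 24 and 48 h visually and at 540 nm. MIC taken as ≥95% growth reduction (IC95) versus control.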

Aspergillus fumigatus [2] = assay: Antifungal activity against Aspergillus fumigatus 231 after 24 hrs by microdilution broth method; assay type: functional; settings: Aspergillus fumigatus, 231, 24 h
Outline: (§2)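 CLSI M27-A3 broth microdilution in RPMI 1640 with glutamine, buffered to pH 7.0 with MOPS; DMSO diluent. Yeast inoculum 5 × 10^3 ± 0.2 CFU/mL. Moulds grown on Sabouraud agar 3–10 days before spore harvest, final inoculum 0.5-5 × 10^4 CFU/mL, checked in a Bürker chamber. Incubated dark, humid, 35 °C, read at 24 and 48 h visually and at 540 nm. MIC taken as ≥80% (yeasts) or ≥50% (filamentous) growth reduction versus control.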

Staphylococcus aureus [3] = assay: Antibacterial activity against Staphylococcus aureus CCM 4516/08 after 48 hrs by microdilution broth method; assay type: functional; settings: CCM 4516/08, 48 h
Candida tropicalis [4] = assay: Antifungal activity against Candida tropicalis 156 after 24 hrs by microdilution broth method; assay type: functional; settings: Candida tropicalis, 156, 24 h; outline: as §2
Mycobacterium kansasii [5] = assay: Antimycobacterial activity against Mycobacterium kansasii 6509/96 after 21 days; assay type: functional; settings: 6509/96, 504 h
Outline: (§3)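 Šula's semisynthetic medium micromethod at 37 °C, read after 7, 14 and 21 days. The 1.0 McFarland suspension was diluted 10^-4. MIC determined. 6509/96 is a clinical isolate.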

Enterococcus sp. [6] = assay: Antibacterial activity against Enterococcus sp. J 14365/08 after 24 hrs by microdilution broth method; assay type: functional; settings: J 14365/08, 24 h; outline: as §1
Candida albicans [7] = assay: Antifungal activity against Candida albicans ATCC 44859 after 48 hrs by microdilution broth method; assay type: functional; settings: ATCC 44859, 48 h; outline: as §2
Mycobacterium avium [8] = assay: Antimycobacterial activity against Mycobacterium avium 330/80 after 14 days; assay type: functional; settings: 330/80, 336 h
Staphylococcus aureus [9] = assay: Antibacterial activity against methicillin-resistant Staphylococcus aureus H 5996/08 after 24 hrs by microdilution broth method; assay type: functional; settings: H 5996/08, 24 h
Escherichia coli [10] = assay: Antibacterial activity against Escherichia coli CCM4517 after 48 hrs by microdilution broth method; assay type: functional; settings: CCM4517, 48 h; outline: as §1
Staphylococcus aureus [11] = assay: Antibacterial activity against Staphylococcus aureus CCM 4516/08 after 24 hrs by microdilution broth method; assay type: functional; settings: CCM 4516/08, 24 h
[12] = tested on: Trichophyton mentagrophytes; assay: Antifungal activity against Trichophyton mentagrophytes 445 after 48 hrs by microdilution broth method; assay type: functional; settings: Trichophyton mentagrophytes, 445, 48 h
Candida tropicalis [13] = assay: Antifungal activity against Candida tropicalis 156 after 48 hrs by microdilution broth method; assay type: functional; settings: Candida tropicalis, 156, 48 h; outline: as §2
[14] = tested on: Staphylococcus epidermidis; assay: Antibacterial activity against Staphylococcus epidermidis H 6966/08 after 48 hrs by microdilution broth method; assay type: functional; settings: H 6966/08, 48 h; outline: as §1
Klebsiella pneumoniae [15] = assay: Antibacterial activity against Klebsiella pneumoniae D 11750/08 after 48 hrs by microdilution broth method; assay type: functional; settings: D 11750/08, 48 h; outline: as §1
Mycobacterium kansasii [16] = assay: Antimycobacterial activity against Mycobacterium kansasii 235/80 after 21 days; assay type: functional; settings: 235/80, 504 h; outline: as §3
Pseudomonas aeruginosa [17] = assay: Antibacterial activity against Pseudomonas aeruginosa CCM 1961 after 48 hrs by microdilution broth method; assay type: functional; settings: CCM 1961, 48 h; outline: as §1
Pichia kudriavzevii [18] = assay: Antifungal activity against Candida krusei E28 after 48 hrs by microdilution broth method; assay type: functional; settings: E28, 48 h; outline: as §2
Mycobacterium avium [19] = assay: Antimycobacterial activity against Mycobacterium avium 330/80 after 21 days; assay type: functional; settings: 330/80, 504 h
Mycobacterium kansasii [20] = assay: Antimycobacterial activity against Mycobacterium kansasii 235/80 after 14 days; assay type: functional; settings: 235/80, 336 h; outline: as §3
[21] = tested on: Mycobacterium tuberculosis; assay: Antimycobacterial activity against Mycobacterium tuberculosis H37Rv 331/88 after 14 days; assay type: functional; settings: H37Rv 331/88, 336 h
Mycobacterium kansasii [22] = assay: Antimycobacterial activity against Mycobacterium kansasii 235/80 after 7 days; assay type: functional; settings: 235/80, 168 h; outline: as §3
Mycobacterium kansasii [23] = assay: Antimycobacterial activity against Mycobacterium kansasii 6509/96 after 14 days; assay type: functional; settings: 6509/96, 336 h; outline: as §3
Lichtheimia corymbifera [24] = assay: Antifungal activity against Absidia corymbifera 272 after 48 hrs by microdilution broth method; assay type: functional; settings: Lichtheimia corymbifera, 272, 48 h; outline: as §2
[25] = tested on: Staphylococcus epidermidis; assay: Antibacterial activity against Staphylococcus epidermidis H 6966/08 after 24 hrs by microdilution broth method; assay type: functional; settings: H 6966/08, 24 h; outline: as §1
HepG2 = assay: Cytotoxicity against human HepG2 cells after 24 hrs […]; assay type: cell-based; settings: HepG2, 24 h
Klebsiella pneumoniae [26] = assay: Antibacterial activity against ESBL-positive Klebsiella pneumoniae J 14368/08 after 24 hrs by microdilution broth method; assay type: functional; settings: J 14368/08, 24 h; outline: as §1
Mycobacterium kansasii [27] = assay: Antimycobacterial activity against Mycobacterium kansasii 6509/96 after 7 days; assay type: functional; settings: 6509/96, 168 h; outline: as §3
Nakaseomyces glabratus [28] = assay: Antifungal activity against Candida glabrata 20/I after 24 hrs by microdilution broth method; assay type: functional; outline: as §2
Candida albicans [29] = assay: Antifungal activity against Candida albicans ATCC 44859 after 24 hrs by microdilution broth method; assay type: functional; settings: ATCC 44859, 24 h; outline: as §2
Klebsiella pneumoniae [30] = assay: Antibacterial activity against ESBL-positive Klebsiella pneumoniae J 14368/08 after 48 hrs by microdilution broth method; assay type: functional; settings: J 14368/08, 48 h; outline: as §1
Lichtheimia corymbifera [31] = assay: Antifungal activity against Absidia corymbifera 272 after 24 hrs by microdilution broth method; assay type: functional; settings: Lichtheimia corymbifera, 272, 24 h; outline: as §2
[32] = tested on: Trichophyton mentagrophytes; assay: Antifungal activity against Trichophyton mentagrophytes 445 after 24 hrs by microdilution broth method; assay type: functional; settings: Trichophyton mentagrophytes, 445, 24 h
Staphylococcus aureus [33] = assay: Antibacterial activity against methicillin-resistant Staphylococcus aureus H 5996/08 after 48 hrs by microdilution broth method; assay type: functional; settings: H 5996/08, 48 h
[34] = tested on: Mycobacterium tuberculosis; assay: Antimycobacterial activity against Mycobacterium tuberculosis H37Rv 331/88 after 21 days; assay type: functional; settings: H37Rv 331/88, 504 h
[35] = Selectivity index, ratio of CI50 for human HepG2 cells to MIC100 for Mycobacterium tuberculosis H37Rv 331/88
Aspergillus fumigatus [36] = assay: Antifungal activity against Aspergillus fumigatus 231 after 48 hrs by microdilution broth method; assay type: functional; settings: Aspergillus fumigatus, 231, 48 h; outline: as §2
Nakaseomyces glabratus [37] = assay: Antifungal activity against Candida glabrata 20/I after 48 hrs by microdilution broth method; assay type: functional; outline: as §2
Trichosporon asahii [38] = assay: Antifungal activity against Trichosporon asahii 1188 after 24 hrs by microdilution broth method; assay type: functional; settings: Trichosporon asahii, 1188, 24 h; outline: as §2
Trichosporon asahii [39] = assay: Antifungal activity against Trichosporon asahii 1188 after 48 hrs by microdilution broth method; assay type: functional; settings: Trichosporon asahii, 1188, 48 h; outline: as §2
Pichia kudriavzevii [40] = assay: Antifungal activity against Candida krusei E28 after 24 hrs by microdilution broth method; assay type: functional; settings: E28, 24 h; outline: as §2
Klebsiella pneumoniae [41] = assay: Antibacterial activity against Klebsiella pneumoniae D 11750/08 after 24 hrs by microdilution broth method; assay type: functional; settings: D 11750/08, 24 h; outline: as §1
Enterococcus sp. [42] = assay: Antibacterial activity against Enterococcus sp. J 14365/08 after 48 hrs by microdilution broth method; assay type: functional; settings: J 14365/08, 48 h; outline: as §1
Pseudomonas aeruginosa [43] = assay: Antibacterial activity against Pseudomonas aeruginosa CCM 1961 after 24 hrs by microdilution broth method; assay type: functional; settings: CCM 1961, 24 h; outline: as §1

O=C(Nc1cc(C(F)(F)F)cc(C(F)(F)F)c1)c1cc([N+](=O)[O-])ccc1O
32 µM: MIC (Mycobacterium kansasii [5]) | MIC (Mycobacterium avium [8]) | MIC (Mycobacterium kansasii [16]) | MIC (Mycobacterium avium [19]) | MIC (Mycobacterium kansasii [20]) | MIC (Mycobacterium kansasii [23])
13.9 µM: IC50 (HepG2)
16 µM: MIC [21] | MIC (Mycobacterium kansasii [22]) | MIC (Mycobacterium kansasii [27]) | MIC [34]
0.869: Selectivity Index [35]
3.9 µM: MIC (Staphylococcus aureus [3]) | MIC (Staphylococcus aureus [11])
> 500 µM: MIC (Escherichia coli [1]) | MIC (Aspergillus fumigatus [2]) | MIC (Candida tropicalis [4]) | MIC (Candida albicans [7]) | MIC (Escherichia coli [10]) | MIC [12] | MIC (Candida tropicalis [13]) | MIC (Klebsiella pneumoniae [15]) | MIC (Pseudomonas aeruginosa [17]) | MIC (Pichia kudriavzevii [18]) | MIC (Lichtheimia corymbifera [24]) | MIC (Klebsiella pneumoniae [26]) | MIC (Nakaseomyces glabratus [28]) | MIC (Candida albicans [29]) | MIC (Klebsiella pneumoniae [30]) | MIC (Lichtheimia corymbifera [31]) | MIC [32] | MIC (Aspergillus fumigatus [36]) | MIC (Nakaseomyces glabratus [37]) | MIC (Trichosporon asahii [38]) | MIC (Trichosporon asahii [39]) | MIC (Pichia kudriavzevii [40]) | MIC (Klebsiella pneumoniae [41]) | MIC (Pseudomonas aeruginosa [43])
500 µM: MIC (Enterococcus sp. [6]) | MIC (Enterococcus sp. [42])
15.6 µM: MIC [14] | MIC [25]
7.81 µM: MIC (Staphylococcus aureus [9]) | MIC (Staphylococcus aureus [33])

O=C(Nc1cc(C(F)(F)F)cc(C(F)(F)F)c1)c1cccc([N+](=O)[O-])c1O
0.925: Selectivity Index [35]
7.4 µM: IC50 (HepG2)
16 µM: MIC (Mycobacterium kansasii [22])
125 µM: MIC (Mycobacterium avium [8]) | MIC (Mycobacterium avium [19])
8 µM: MIC [21] | MIC [34]
32 µM: MIC (Mycobacterium kansasii [5]) | MIC (Mycobacterium kansasii [16]) | MIC (Mycobacterium kansasii [20]) | MIC (Mycobacterium kansasii [23]) | MIC (Mycobacterium kansasii [27])
